ChEMBL document CHEMBL1122599, “Antiinflammatory activity of 5,6-diaryl-2,3-dihydroimidazo[2,1-b]thiazoles. Isomeric 4-pyridyl and 4-substituted phenyl derivatives” (1984)

Tests used:
Rattus norvegicus [1] = test: Adjuvant arthritic activity in rat uninjected leg on day 16 tested at 50 mg/kg perorally; assay type: functional; settings: 384 h, route oral
Method in brief: (§1)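 Rats received oral doses daily from the day of adjuvant injection for 17 days, skipping days 4, 5, 11 and 12. Leg volumes were compared with those of an arthritic vehicle-control group. Significance was judged by Student's t test.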

Rattus norvegicus [2] = test: Adjuvant arthritic activity in rat injected leg on day 3 tested at 50 mg/kg perorally.; assay type: functional; settings: 72 h, route oral; method in brief: as §1
Rattus norvegicus [3] = test: Adjuvant arthritic activity in rat injected leg on day 16 tested at 50 mg/kg perorally; assay type: functional; settings: 384 h, route oral; method in brief: as §1
Rattus norvegicus [4] = test: Adjuvant arthritic activity in rat injected leg on day 3 tested at 50 mg/kg perorally; assay type: functional; settings: 72 h, route oral; method in brief: as §1
Rattus norvegicus [5] = test: Adjuvant arthritic activity in rat uninjected leg on day 16 tested at 50 mg/kg perorally.; assay type: functional; settings: 384 h, route oral; method in brief: as §1
Rattus norvegicus [6] = test: Adjuvant arthritic activity in rat injected leg on day 16 tested at 50 mg/kg perorally.; assay type: functional; settings: 384 h, route oral; method in brief: as §1
Mus musculus [7] = test: Cutaneous oxazolone induced contact sensitivity in mouse and percent stimulation in right hind paw was determined at a dose 25 mg/kg perorally.; settings: route oral
Mus musculus [8] = test: Cutaneous oxazolone induced contact sensitivity in mouse and percent stimulation in right hind paw was determined at a dose 20 mg/kg perorally; settings: route oral
Rattus norvegicus [9] = test: Adjuvant arthritic activity in rat injected leg on day 16 tested at 20 mg/kg perorally.; assay type: functional; settings: 384 h, route oral; method in brief: as §1
Rattus norvegicus [10] = test: Adjuvant arthritic activity in rat uninjected leg on day 16 tested at 20 mg/kg perorally.; assay type: functional; settings: 384 h, route oral; method in brief: as §1
Mus musculus [11] = test: Cutaneous oxazolone induced contact sensitivity in mouse and percent stimulation in right hind paw was determined at a dose 25 mg/kg perorally; settings: route oral

Structure (SMILES): c1cc(-c2nc3n(c2-c2ccncc2)CCS3)ccn1
- inhibition in vivo at 50 mg/kg (Rattus norvegicus [1]): -3%
- inhibition in vivo at 50 mg/kg (Rattus norvegicus [2]): -4%
- inhibition in vivo at 50 mg/kg (Rattus norvegicus [3]): 7%

Structure (SMILES): Fc1ccc(-c2nc3n(c2-c2ccncc2)CCS3)cc1
- inhibition in vivo at 50 mg/kg (Rattus norvegicus [4]): 27%
- inhibition in vivo at 50 mg/kg (Rattus norvegicus [5]): 44%
- inhibition in vivo at 50 mg/kg (Rattus norvegicus [6]): 38%
- Stimulation (Mus musculus [7]): 69%

Structure (SMILES): C[C@]12C=CC(=O)C=C1CC[C@@H]1[C@@H]2[C@@H](O)C[C@@]2(C)[C@H]1CC[C@]2(O)C(=O)CO [PREDNISOLONE]
- Stimulation (Mus musculus [8]): -12%
- inhibition in vivo at 20 mg/kg (Rattus norvegicus [9]): 42%
- inhibition in vivo at 50 mg/kg (Rattus norvegicus [4]): 28%
- inhibition in vivo at 20 mg/kg (Rattus norvegicus [10]): 54%

Structure (SMILES): COc1ccc(-c2nc3n(c2-c2ccncc2)CCS3)cc1
- inhibition in vivo at 50 mg/kg (Rattus norvegicus [1]): 21%
- inhibition in vivo at 50 mg/kg (Rattus norvegicus [4]): 15%
- Stimulation (Mus musculus [11]): 59%
- inhibition in vivo at 50 mg/kg (Rattus norvegicus [3]): 20%

Structure (SMILES): COc1ccc(-c2nc3n(c2-c2ccc(OC)cc2)CCS3)cc1
- inhibition in vivo at 50 mg/kg (Rattus norvegicus [2]): 25%
- inhibition in vivo at 50 mg/kg (Rattus norvegicus [5]): 29%
- inhibition in vivo at 50 mg/kg (Rattus norvegicus [6]): 36%
- Stimulation (Mus musculus [7]): 194%

Structure (SMILES): COc1ccc(-c2c(-c3ccncc3)nc3n2CCS3)cc1
- inhibition in vivo at 50 mg/kg (Rattus norvegicus [4]): 0%
- inhibition in vivo at 50 mg/kg (Rattus norvegicus [5]): -37%
- Stimulation (Mus musculus [11]): 42%
- inhibition in vivo at 50 mg/kg (Rattus norvegicus [3]): 1%

Structure (SMILES): c1ccc([C@H]2CN3CCSC3=N2)cc1 [LEVAMISOLE]
- inhibition in vivo at 50 mg/kg (Rattus norvegicus [1]): 1%
- inhibition in vivo at 50 mg/kg (Rattus norvegicus [4]): 0%
- Stimulation (Mus musculus [11]): 230%
- inhibition in vivo at 50 mg/kg (Rattus norvegicus [3]): -2%

Structure (SMILES): CSc1ccc(-c2nc3n(c2-c2ccncc2)CCS3)cc1
- inhibition in vivo at 50 mg/kg (Rattus norvegicus [1]): 16%
- inhibition in vivo at 50 mg/kg (Rattus norvegicus [4]): 16%
- Stimulation (Mus musculus [11]): 19%
- inhibition in vivo at 50 mg/kg (Rattus norvegicus [3]): 12%

Structure (SMILES): CSc1ccc(-c2c(-c3ccncc3)nc3n2CCS3)cc1
- inhibition in vivo at 50 mg/kg (Rattus norvegicus [4]): 7%
- inhibition in vivo at 50 mg/kg (Rattus norvegicus [5]): -18%
- Stimulation (Mus musculus [11]): 19%
- inhibition in vivo at 50 mg/kg (Rattus norvegicus [3]): 8%

Structure (SMILES): Fc1ccc(-c2c(-c3ccncc3)nc3n2CCS3)cc1
- inhibition in vivo at 50 mg/kg (Rattus norvegicus [1]): -9%
- inhibition in vivo at 50 mg/kg (Rattus norvegicus [4]): -2%
- Stimulation (Mus musculus [11]): 15%
- inhibition in vivo at 50 mg/kg (Rattus norvegicus [3]): 4%
